Results published in ChEMBL document CHEMBL1255284, “Aspergillus section Fumigati: antifungal susceptibility patterns and sequence-based identification” (2008).
Values after ≈ are worked out from the molar mass of the structure shown.

Columns and labels:
[1] = system: Neosartorya hiratsukae; experiment: Antimicrobial activity against Neosartorya hiratsukae isolate CNM-CM-3305 obtained from skin of patient after 48 hrs by broth microdilution method; format: functional; details: Aspergillus hiratsukae, isolate CNM-CM-3305, 48 h
Method in brief: (§1)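 CLSI M38-A broth microdilution with modifications: RPMI 1640 with L-glutamine, 2% glucose, buffered to pH 7 with 0.165 M MOPS. Inoculum of 1 × 10^5 to 5 × 10^5 CFU/ml from 3- to 5-day-old cultures. Incubated 35°C, 48 h, humid. Visual reading with a mirror. MIC is complete growth inhibition; echinocandin MEC is hyphal morphological alteration. Azoles 8 to 0.015 μg/ml; others 16 to 0.03 μg/ml.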

[2] = system: Neosartorya pseudofischeri; experiment: Antimicrobial activity against Neosartorya pseudofischeri isolate CNM-CM-2270 obtained from sputum of patient after 48 hrs by broth microdilution method; format: functional; details: Aspergillus thermomutatus, isolate CNM-CM-2270, 48 h
Method in brief: (§2)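 CLSI M38-A broth microdilution with modifications: RPMI 1640 with L-glutamine, MOPS-buffered to pH 7, plus 2% glucose. Inoculum 1 × 10^5 to 5 × 10^5 CFU/ml from 3–5-day cultures. Incubated at 35°C for 48 h, humid. Read visually with a mirror. MIC = complete growth inhibition; echinocandin MEC = altered hyphal morphology. QC strain A. fumigatus ATCC 2004305.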

[3] = system: Aspergillus lentulus; experiment: Antimicrobial activity against Aspergillus lentulus isolate CNM-CM-3599 obtained from sputum of patient after 48 hrs by broth microdilution method; format: functional; details: isolate CNM-CM-3599, 48 h; method in brief: as §1
[4] = system: Aspergillus lentulus; experiment: Antimicrobial activity against Aspergillus lentulus isolate CNM-CM-3134 obtained from sputum of patient after 48 hrs by broth microdilution method; format: functional; details: isolate CNM-CM-3134, 48 h; method in brief: as §1
[5] = system: Aspergillus fumigatus; experiment: Antimicrobial activity against Aspergillus fumigatus ATCC 2004305 after 48 hrs by broth microdilution method; format: functional; details: ATCC 2004305, 48 h
[6] = system: Aspergillus viridinutans; experiment: Antimicrobial activity against Aspergillus viridinutans isolate CNM-CM-3147 obtained from oropharyngeal exudate of patient after 48 hrs by broth microdilution method; format: functional; details: isolate CNM-CM-3147, 48 h; method in brief: as §1
[7] = system: Aspergillus lentulus; experiment: Antimicrobial activity against Aspergillus lentulus isolate CNM-CM-3538 obtained from sputum of patient after 48 hrs by broth microdilution method; format: functional; details: isolate CNM-CM-3538, 48 h; method in brief: as §1
[8] = system: Aspergillus viridinutans; experiment: Antimicrobial activity against Aspergillus viridinutans isolate CNM-CM-4518 obtained from nail of patient after 48 hrs by broth microdilution method; format: functional; details: isolate CNM-CM-4518, 48 h; method in brief: as §1
[9] = system: Neosartorya hiratsukae; experiment: Antimicrobial activity against Neosartorya hiratsukae isolate CNM-CM-3764 obtained from oropharyngeal exudate of patient after 48 hrs by broth microdilution method; format: functional; details: Aspergillus hiratsukae, isolate CNM-CM-3764, 48 h; method in brief: as §1
[10] = system: Neosartorya pseudofischeri; experiment: Antimicrobial activity against Neosartorya pseudofischeri isolate CNM-CM-3914 obtained from nail of patient after 48 hrs by broth microdilution method; format: functional; details: Aspergillus thermomutatus, isolate CNM-CM-3914, 48 h; method in brief: as §2
[11] = system: Neosartorya hiratsukae; experiment: Antimicrobial activity against Neosartorya hiratsukae isolate CNM-CM-3303 obtained from skin of patient after 48 hrs by broth microdilution method; format: functional; details: Aspergillus hiratsukae, isolate CNM-CM-3303, 48 h; method in brief: as §1
[12] = system: Neosartorya pseudofischeri; experiment: Antimicrobial activity against Neosartorya pseudofischeri isolate CNM-CM-4060 obtained from sputum of patient after 48 hrs by broth microdilution method; format: functional; details: Aspergillus thermomutatus; method in brief: as §2
[13] = system: Aspergillus lentulus; experiment: Antimicrobial activity against Aspergillus lentulus isolate CNM-CM-4420 obtained from nail of patient after 48 hrs by broth microdilution method; format: functional; details: isolate CNM-CM-4420, 48 h; method in brief: as §1
[14] = system: Aspergillus fumisynnematus; experiment: Antimicrobial activity against Aspergillus fumisynnematus isolate CNM-CM-4063 obtained from bronchoalveolar aspirate of patient after 48 hrs by broth microdilution method; format: functional; details: isolate CNM-CM-4063, Lung; method in brief: as §1
[15] = system: Neosartorya hiratsukae; experiment: Antimicrobial activity against Neosartorya hiratsukae isolate CNM-CM-3740 obtained from oropharyngeal exudate of patient after 48 hrs by broth microdilution method; format: functional; details: Aspergillus hiratsukae, isolate CNM-CM-3740, 48 h; method in brief: as §1
[16] = system: Aspergillus lentulus; experiment: Antimicrobial activity against Aspergillus lentulus isolate CNM-CM-4415 obtained from sputum of patient after 48 hrs by broth microdilution method; format: functional; details: isolate CNM-CM-4415, 48 h; method in brief: as §1
[17] = system: Neosartorya hiratsukae; experiment: Antimicrobial activity against Neosartorya hiratsukae isolate CNM-CM-4328 obtained from cornea of patient after 48 hrs by broth microdilution method; format: functional; details: Aspergillus hiratsukae, isolate CNM-CM-4328, Cornea; method in brief: as §1
[18] = system: Aspergillus lentulus; experiment: Antimicrobial activity against Aspergillus lentulus isolate CNM-CM-4426 obtained from sputum of patient after 48 hrs by broth microdilution method; format: functional; details: isolate CNM-CM-4426, 48 h; method in brief: as §1
[19] = system: Aspergillus lentulus; experiment: Antimicrobial activity against Aspergillus lentulus isolate CNM-CM-3364 obtained from bronchoalveolar lavage fluid of patient after 48 hrs by broth microdilution method; format: functional; details: isolate CNM-CM-3364, Lung; method in brief: as §1
[20] = system: Aspergillus lentulus; experiment: Antimicrobial activity against Aspergillus lentulus isolate CNM-CM-4370 obtained from sputum of patient after 48 hrs by broth microdilution method; format: functional; details: isolate CNM-CM-4370, 48 h; method in brief: as §1
[21] = system: Aspergillus lentulus; experiment: Antimicrobial activity against Aspergillus lentulus isolate CNM-CM-3583 obtained from sputum of patient after 48 hrs by broth microdilution method; format: functional; details: isolate CNM-CM-3583, 48 h; method in brief: as §1
[22] = system: Aspergillus lentulus; experiment: Antimicrobial activity against Aspergillus lentulus isolate CNM-CM-4428 obtained from skin of patient after 48 hrs by broth microdilution method; format: functional; details: isolate CNM-CM-4428, 48 h; method in brief: as §1
[23] = system: Aspergillus fumigatiaffinis; experiment: Antimicrobial activity against Aspergillus fumigatiaffinis isolate CNM-CM-3227 obtained from bronchoalveolar lavage fluid of patient after 48 hrs by broth microdilution method; details: isolate CNM-CM-3227, Lung
[24] = system: Aspergillus lentulus; experiment: Antimicrobial activity against Aspergillus lentulus isolate CNM-CM-3537 obtained from sputum of patient after 48 hrs by broth microdilution method; format: functional; details: isolate CNM-CM-3537, 48 h; method in brief: as §1
[25] = system: Aspergillus lentulus; experiment: Antimicrobial activity against Aspergillus lentulus isolate CNM-CM-1290 obtained from sputum of patient after 48 hrs by broth microdilution method; format: functional; details: isolate CNM-CM-1290, 48 h; method in brief: as §1
[26] = system: Aspergillus lentulus; experiment: Antimicrobial activity against Aspergillus lentulus isolate CNM-CM-4330 obtained from sputum of patient after 48 hrs by broth microdilution method; format: functional; details: isolate CNM-CM-4330, 48 h; method in brief: as §1
[27] = system: Aspergillus lentulus; experiment: Antimicrobial activity against Aspergillus lentulus isolate CNM-CM-4387 obtained from sputum of patient after 48 hrs by broth microdilution method; format: functional; details: isolate CNM-CM-4387, 48 h; method in brief: as §1
[28] = system: Neosartorya pseudofischeri; experiment: Antimicrobial activity against Neosartorya pseudofischeri isolate CNM-CM-3769 obtained from sputum of patient after 48 hrs by broth microdilution method; format: functional; details: Aspergillus thermomutatus; method in brief: as §2
[29] = system: Aspergillus fumigatiaffinis; experiment: Antimicrobial activity against Aspergillus fumigatiaffinis isolate CNM-CM-2280 obtained from sputum of patient after 48 hrs by broth microdilution method; details: isolate CNM-CM-2280, 48 h

SMILES	MIC [1]	MIC [2]	MIC [3]	MIC [4]	MIC [5]	MIC [6]	MIC [7]	MIC [8]	MIC [9]	MIC [10]	MIC [11]	MIC [12]	MIC [13]	MIC [14]	MIC [15]	MIC [16]	MIC [17]	MIC [18]	MIC [19]	MIC [20]	also measured
CN(C/C=C/C#CC(C)(C)C)Cc1cccc2ccccc12 [TERBINAFINE]	0.06 µg/mL (≈ 0.206 µM)	1 µg/mL (≈ 3.43 µM)	1 µg/mL (≈ 3.43 µM)	1.75 µg/mL (≈ 6 µM)	2 µg/mL (≈ 6.86 µM)	1.2 µg/mL (≈ 4.12 µM)	1 µg/mL (≈ 3.43 µM)	0.75 µg/mL (≈ 2.57 µM)	0.25 µg/mL (≈ 0.858 µM)	0.5 µg/mL (≈ 1.72 µM)	0.09 µg/mL (≈ 0.309 µM)	0.5 µg/mL (≈ 1.72 µM)	1 µg/mL (≈ 3.43 µM)	1.66 µg/mL (≈ 5.7 µM)	0.2 µg/mL (≈ 0.686 µM)	0.5 µg/mL (≈ 1.72 µM)	0.09 µg/mL (≈ 0.309 µM)	0.83 µg/mL (≈ 2.85 µM)	0.5 µg/mL (≈ 1.72 µM)	0.5 µg/mL (≈ 1.72 µM)	MIC [21]: 1.25 µg/mL (≈ 4.29 µM); MIC [22]: 0.66 µg/mL (≈ 2.26 µM); MIC [23]: 1.4 µg/mL (≈ 4.8 µM); MIC [24]: 1 µg/mL (≈ 3.43 µM); MIC [25]: 1.33 µg/mL (≈ 4.56 µM); MIC [26]: 0.5 µg/mL (≈ 1.72 µM); MIC [27]: 0.5 µg/mL (≈ 1.72 µM); MIC [28]: 1.33 µg/mL (≈ 4.56 µM); MIC [29]: 1.66 µg/mL (≈ 5.7 µM)
C[C@@H](c1ncncc1F)[C@](O)(Cn1cncn1)c1ccc(F)cc1F [VORICONAZOLE]	0.375 µg/mL (≈ 1.07 µM)	3 µg/mL (≈ 8.59 µM)	4 µg/mL (≈ 11.5 µM)	6 µg/mL (≈ 17.2 µM)	0.25 µg/mL (≈ 0.716 µM)	4 µg/mL (≈ 11.5 µM)	7.5 µg/mL (≈ 21.5 µM)	4 µg/mL (≈ 11.5 µM)	1.66 µg/mL (≈ 4.75 µM)	6.66 µg/mL (≈ 19.1 µM)	0.5 µg/mL (≈ 1.43 µM)	3.33 µg/mL (≈ 9.53 µM)	5.33 µg/mL (≈ 15.3 µM)	0.83 µg/mL (≈ 2.38 µM)	1 µg/mL (≈ 2.86 µM)	5.33 µg/mL (≈ 15.3 µM)	1.25 µg/mL (≈ 3.58 µM)	5.33 µg/mL (≈ 15.3 µM)	5.6 µg/mL (≈ 16 µM)	5.33 µg/mL (≈ 15.3 µM)	MIC [21]: 3.5 µg/mL (≈ 10 µM); MIC [22]: 5 µg/mL (≈ 14.3 µM); MIC [23]: 5.6 µg/mL (≈ 16 µM); MIC [24]: 3.5 µg/mL (≈ 10 µM); MIC [25]: 4.5 µg/mL (≈ 12.9 µM); MIC [26]: 3 µg/mL (≈ 8.59 µM); MIC [27]: 4 µg/mL (≈ 11.5 µM); MIC [28]: 3.33 µg/mL (≈ 9.53 µM); MIC [29]: 6.66 µg/mL (≈ 19.1 µM)
